SMILES strings stand for the structures.

A short description of data set [1]: Selectivity index, ratio of CC50 for African green monkey Vero cells to IC50 for Vaccinia virus Copenhagen infected in African green monkey Vero cells. To be noted: read-out: Ratio CC50/IC50. In kind it is toxicity.
The next data set relates to Vaccinia virus. The data set can be described thus: Antiviral activity against Vaccinia virus Copenhagen infected in African green monkey Vero cells assessed as inhibition of viral replication after 4 days by neural red dye-based spectrophotometric method. In kind it is functional, organism-based, Orthopoxvirus vaccinia.
Data set [2] can be described thus: Cytotoxicity against African green monkey Vero cells assessed as reduction in cell viability after 4 days by neural red dye-based spectrophotometric method. Particulars: chlorocebus sabaeus; call rule not given here. An outline of the steps:
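Vero cell monolayers in DMEM with 2% fetal serum were given serial dilutions of compound, with no virus added. After 4 days the cells were stained with neutral red for 2 h, unbound dye was washed out and the cells were lysed. OD was read at 490 nm. CC50 in μM was derived from the OD data; three independent experiments, mean ± 95% confidence interval.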

Data set [3] is described as follows: Cytotoxicity against MDCK cells assessed as reduction in cell viability after 48 hrs by MTT assay. To be noted: dog. In kind it is cell-based, Canis lupus familiaris. An outline of the steps: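 MDCK cells were exposed to three-fold dilutions of compound in MEM (top 300–400 μg mL-1) for 48 h at 36 °C in 5% CO2, then washed twice with PBS. MTT ([…] in PBS) was added for 1 h and formazan was dissolved in DMSO. OD was read at 535 nm. Triplicate wells per concentration; CC50 was taken from OD versus concentration.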
(Tetrazolium assays rely on reduction of a dye to a coloured formazan, in cell work by metabolically active cells.)

Another data set has as its system Influenza A virus. The data set can be described thus: Antiviral activity against Influenza A virus (A/Puerto Rico/8/34(H1N1)) infected in MDCK cells assessed as reduction in virus titer pretreated with cells for 1 hr followed by viral infection for 1 hr and subsequent unbound virion washout measured after 24 to 48 hrs by hemagglutination test. In kind it is functional, organism-based, A/Puerto Rico/8/1934(H1N1). An outline of the steps: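 MDCK cells pre-incubated 1 h at 36 °C with compound in MEM containing 1 μg mL−1 trypsin, then infected with A/Puerto Rico/8/34 (H1N1), moi 0.01, for 1 h. Unbound virus washed off, then 24 h at 36 °C, 5% CO2. Supernatant titre read by hemagglutination after 48 h passage in MDCK, as % of untreated control. Triplicate wells; IC50 calculated.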

Data set [4] can be described thus: Selectivity index, ratio of CC50 for MDCK cells to IC50 for Influenza A virus (A/Puerto Rico/8/34(H1N1)) infected in MDCK cells. In kind it is toxicity, cell-based. Particulars: dog, read-out: Ratio CC50/IC50.
A further data set has as its system Orthopoxvirus. The data set can be described thus: Antiviral activity against Orthopoxvirus assessed as reduction in viral replication. In kind it is functional, organism-based.
The mark [5] stands for this setting: Orthopoxvirus vaccinia, Copenhagen, Vero, 96 h, read-out: IC50.
The mark [6] stands for this setting: Influenza A virus, A/Puerto Rico/8/1934(H1N1), MDCK, read-out: IC50.

For `Nc1ccn(C[C@@H](CO)OCP(=O)(O)O)c(=O)n1` [CIDOFOVIR], the selectivity ratio in data set [1] worked out at 12.
A word on the IC50: it is the concentration that gives 50% inhibition. Usually CC50 stands for the concentration at which the toxic effect on the cells reaches its halfway point. With `CC1(C)[C@@H]2CC[C@@]1(C)/C(=N/NC(=O)c1ccco1)C2`, the figures for the IC50 in the data set on Vaccinia virus (setting [5]) and with Influenza A virus (setting [6]) were 38.7 µM and 325 µM, respectively. Also, in data set [2], the CC50 at 96 h is 285 µM. The values for the selectivity ratio in data set [1] and in data set [4] were 7 and 3, respectively. Moreover, in data set [3], the CC50 at 48 h was 1090 µM.
In the case of `CC12C=CC3(O1)C(C(=O)N1c4ccccc4SC13)C2C(=O)N/N=C1\C[C@H]2CC[C@]1(C)C2(C)C` (mixture of isomers), the IC50 entry is “Not Active” in the data set on Vaccinia virus (vero) and 36 µM in the data set on Influenza A virus (setting [6]). Also, the CC50 at 96 h in data set [2] came out at 67.2 µM. Besides, the CC50 at 48 h in data set [3] turned out to be 123 µM. Also, the selectivity ratio in data set [4] turned out to be 3.
On to `CC12C=CC3(O1)C(C(=O)N1CCCOC13)C2C(=O)N/N=C1\C[C@H]2CC[C@]1(C)C2(C)C` (mixture of isomers), for which the IC50 result in the data set on Vaccinia virus (vero) is “Not Active”; in the data set on Influenza A virus (setting [6]), 481 µM. The CC50 at 96 h in data set [2] was more than 250 µM. Also, the CC50 at 48 h in data set [3] was more than 721 µM. Moreover, the selectivity ratio in data set [4] was 2.
For `COCCN1CC23C=CC(O2)C(C(=O)N/N=C2\C[C@H]4CC[C@]2(C)C4(C)C)C3C1=O` (mixture of isomers), the IC50 result in the data set with Vaccinia virus (vero) and in the data set with Influenza A virus was “Not Active” each time. Also, the 50% cytotoxic concentration (CC50) at 96 h in data set [2] is more than 250 µM. For the same compound, the CC50 at 48 h in data set [3] is 719 µM.
In the case of `CC12C=CC3(CN(c4ccccc4)C(=O)C3C1C(=O)N/N=C1\C[C@H]3CC[C@]1(C)C3(C)C)O2` (mixture of isomers), the IC50 was 6.2 µM in the data set with Vaccinia virus (setting [5]) and 22 µM with Influenza A virus (setting [6]). Besides, the CC50 at 96 h in data set [2] is 600 µM. Moreover, the selectivity ratio in data set [1] was 97; in data set [4], 12. In data set [3], the CC50 at 48 h was found to be 277 µM.
With `CC1(C)[C@@H]2CC[C@@]1(C)/C(=N/NC(=O)C(F)(F)F)C2`, the IC50 result in the data set on Vaccinia virus (vero) and in the data set on Influenza A virus was “Not Active” each time. Also, in data set [2], the CC50 at 96 h is more than 250 µM. The CC50 at 48 h in data set [3] was more than 1080 µM.
Regarding `CC1(C)[C@@H]2CC[C@@]1(C)/C(=N/NC(=O)c1cccs1)C2`, the IC50 entry in the data set on Vaccinia virus (vero) and in the data set on Influenza A virus was “Not Active” throughout. In addition, in data set [2], the CC50 at 96 h was determined as 362 µM. Further, in data set [3], the CC50 at 48 h was 1030 µM.
Take `NC(=O)c1ncn([C@@H]2O[C@H](CO)[C@@H](O)[C@H]2O)n1` [RIBAVIRIN]: the CC50 at 48 h in data set [3] is more than 2130 µM. The IC50 in the data set with Influenza A virus (setting [6]) stood at 30 µM. In data set [4], the selectivity ratio stood at 71.
With `CC1(C)[C@@H]2CC[C@@]1(C)/C(=N/NC(=O)c1ccc(Br)cc1)C2`, the IC50 in the data set with Vaccinia virus (setting [5]) is 11.1 µM; in the data set with Influenza A virus (setting [6]), 219 µM. In data set [2], the cytotoxic concentration (CC50) at 96 h amounted to 288 µM. Also, the selectivity ratio is 26 in data set [1] and 4 in data set [4]. Moreover, the CC50 at 48 h in data set [3] is more than 822 µM.
Turning to `CC12C=CC3(O1)C(C(=O)N1CCSC13)C2C(=O)N/N=C1\C[C@H]2CC[C@]1(C)C2(C)C` (mixture of isomers), the IC50 entry in the data set with Vaccinia virus (vero) is on record as “Not Active”. Besides, the CC50 at 96 h in data set [2] is more than 250 µM.
`CC1(C)[C@@H]2CC[C@@]1(C)[C@H](OC(=O)CCN1CCOCC1)C2`: the IC50 in the data set with Orthopoxvirus turned out to be 3.5 µM.
As for `CC1CCN(CC(=O)N[C@@H]2C[C@H]3CC[C@]2(C)C3(C)C)CC1`, the IC50 with Orthopoxvirus is 2.5 µM.
Turning to `CC(N)C12CC3CC(CC(C3)C1)C2` (stereo not given) [RIMANTADINE], the IC50 in the data set on Influenza A virus (setting [6]) is 67 µM. Further, in data set [4], the selectivity ratio was found to be 5.
`CC12C=CC3(CN(Cc4ccccc4)C(=O)C3C1C(=O)N/N=C1\C[C@H]3CC[C@]1(C)C3(C)C)O2` (mixture of isomers): the concentration for half-maximal inhibition (IC50) result in the data set with Vaccinia virus (vero) is “Not Active”; with Influenza A virus (setting [6]), more than 72 µM. Moreover, the CC50 at 96 h in data set [2] is more than 250 µM. Moreover, the CC50 at 48 h in data set [3] amounted to 227 µM. Moreover, the selectivity ratio in data set [4] amounted to 3.
Turning to `CCN1CC23C=CC(O2)C(C(=O)N/N=C2\C[C@H]4CC[C@]2(C)C4(C)C)C3C1=O` (mixture of isomers), the IC50 result in the data set on Vaccinia virus (vero) and in the data set on Influenza A virus was “Not Active” each time. The CC50 at 96 h in data set [2] was more than 250 µM. In addition, the CC50 at 48 h in data set [3] amounted to 775 µM.
Consider `CC(=O)N/N=C1\C[C@H]2CC[C@]1(C)C2(C)C`, for which, in the data set with Vaccinia virus (vero), the IC50 result was “Not Active”. In data set [2], the CC50 at 96 h was more than 250 µM.
For `CCCC(=O)N/N=C1\C[C@H]2CC[C@]1(C)C2(C)C`, the IC50 in the data set with Vaccinia virus (setting [5]) was 69.8 µM; in the data set on Influenza A virus (setting [6]), 794 µM. Moreover, in data set [2], the CC50 at 96 h is 854 µM. Further, the results for the selectivity ratio in data set [1] and in data set [4] were 12 and 2, respectively. Further, in data set [3], the CC50 at 48 h was more than 1190 µM.
`NC12CC3CC(CC(C3)C1)C2` [AMANTADINE]: the IC50 in the data set with Influenza A virus (setting [6]) came to 64 µM. Also, the selectivity ratio in data set [4] came to 4.
Turning to `CC1(C)[C@@H]2CC[C@@]1(C)/C(=N/NC(=O)c1ccccc1)C2`, the figures for the IC50 with Vaccinia virus (setting [5]) and in the data set with Influenza A virus (setting [6]) were 5.1 µM and 201 µM, respectively. For the same compound, in data set [2], the CC50 at 96 h amounted to 1430 µM. Besides, the selectivity ratio in data set [1] was found to be 280; in data set [4], 5. The CC50 at 48 h in data set [3] is more than 1050 µM.

Values taken from ChEMBL document CHEMBL4368876, “Synthesis of d-(+)-camphor-based N-acylhydrazones and their antiviral activity” (Medchemcomm, 2018).
